Compounds with a hit are over-represented: about 2.9% of the library has one in this group of screens.
RanGTP-Impb inh – inhibitors of RanGTP-importin-beta interaction, primary screen, biochemical, FRET, CFP-Ran, YFP-importin-beta, homogeneous. actives 1.1% (n = 300,000). AID 2216. cell-free CFP-Ran/YFP-importin-beta FRET ratio. inhibition, % (test concentration not listed);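 active = more than half of the replicate wells show a fall in the fluorescence ratio signal beyond about 16%, limit read from the data, passing the limit was not always enough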;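 also: 0% = DMSO wells and 100% = Ran loaded with GDP instead of GTP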
PfM18AAP inh – blocks P. falciparum M18 aspartyl aminopeptidase; actives 1.2% (n = 290,000); recombinant PfM18AAP, H-Glu-NHMec fluorogenic cleavage; inhibition, % at 7.35 µM;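 active = inhibition above the campaign mean inhibition over all tested compounds plus 3 SD, cut at about 28% in these data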;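 also: 0% = plate median of test compound wells and 100% = 2 mM ZnCl2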
Runt-CBFb FRET – blocks binding of human RUNX1 Runt domain to CBFb. AID 1496. inhibition, % at 20 µM. actives 0.46% (n = 220,000). Cerulean-Runt/Venus-CBFb FRET ratio 530/480, 1 h;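 active = inhibition over about 50% at 20 µM in the single-dose screen, limit read from the data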;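 also: 0% = DMSO wells and 100% = excess unlabeled CBFb competitor control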
Target sequence (Q01196 whole entry, looked up, the tested form may be a part): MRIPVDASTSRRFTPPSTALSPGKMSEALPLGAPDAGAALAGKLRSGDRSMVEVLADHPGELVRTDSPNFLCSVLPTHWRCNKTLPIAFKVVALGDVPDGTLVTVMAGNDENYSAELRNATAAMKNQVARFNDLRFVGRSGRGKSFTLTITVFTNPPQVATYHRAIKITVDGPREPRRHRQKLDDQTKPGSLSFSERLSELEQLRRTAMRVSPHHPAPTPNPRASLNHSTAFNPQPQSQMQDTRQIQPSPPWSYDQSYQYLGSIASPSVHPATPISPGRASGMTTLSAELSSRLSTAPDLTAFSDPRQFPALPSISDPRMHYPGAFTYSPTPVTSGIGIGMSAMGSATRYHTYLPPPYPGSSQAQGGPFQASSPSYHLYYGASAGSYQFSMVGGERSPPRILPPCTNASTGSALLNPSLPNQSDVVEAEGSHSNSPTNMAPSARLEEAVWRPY
Target sequence (Q13951 whole entry, looked up, the tested form may be a part): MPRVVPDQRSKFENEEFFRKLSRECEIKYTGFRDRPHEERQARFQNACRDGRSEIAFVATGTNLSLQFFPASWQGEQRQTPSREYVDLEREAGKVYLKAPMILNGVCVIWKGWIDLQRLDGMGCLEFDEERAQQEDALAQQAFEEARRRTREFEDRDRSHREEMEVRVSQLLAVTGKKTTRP
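test system = Cerulean-Runt domain fusion protein, energy donor | probe or stimulus = Venus-CBFb binding partner, 100 nM | incubation = two 1 h room-temperature incubations shielded from light | detection = fluorescence energy transfer, 422 nm excitation, 530/480 nm emission | measure = loss of energy transfer signal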
RBBP9 inh – inhibitors of human serine hydrolase RBBP9; O75884; recombinant RBBP9, FP-Rh probe fluorescence polarization; inhibition, % at 7.94 µM; actives 0.2% (n = 220,000); AID 1515;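 active = inhibition above the campaign mean of all tested compounds plus 3 SD, cut at about 14% in these data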;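 also: plate controls were DMSO wells with RBBP9 for no effect and wells lacking RBBP9 protein for full effect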
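System: RBBP9 protein | Quantity: 2.5 µM RBBP9 dispensing solution, before mixing | Reagent: FP-Rh probe, 375 nM dispensing solution | Timing: Enzyme-compound preincubation 30 min, then probe labeling 45 min, 25 °C | Measured by: Fluorescence polarization | Read-out: % inhibition | Replication: One well per compound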
Runt-SMMHC FRET – inhibitors of human RUNX1 Runt domain binding to CBFb-SMMHC; actives 0.74% (n = 220,000); inhibition, % at 20 µM; Cerulean-Runt/Venus-CBFb-SMMHC FRET ratio 530/480, 1 h; Q01196+Q13951; AID 1434;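 active = mean inhibition across duplicate retests at 20 µM reaching about 50%, limit read from the data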;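 also: 0% = DMSO wells and 100% = wells with excess untagged CBFb-SMMHC; inhibitors lower the FRET ratio by blocking Runt binding to CBFb-SMMHC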
Hck Nef HTS – blocks Nef-activated human Hck kinase. Recombinant Hck-YEEI plus Nef, Z-Lyte FRET kinase assay. inhibition, % at 20 µM. P08631. actives 0.68% (n = 220,000);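 active = Hck-Nef kinase inhibition above about 50%, limit read from the data; inactive = inhibition below that limit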;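 also: 0% = DMSO with Hck plus Nef and 100% = Hck alone without Nef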
An asterisk follows results filed as active; ? = inconclusive; / = no result shown.

SMILES | RanGTP-Impb inh | PfM18AAP inh | Runt-CBFb FRET | RBBP9 inh | Runt-SMMHC FRET | Hck Nef HTS
CCOC(=O)c1c(NC(=O)C(C)Sc2cccc[n+]2[O-])sc2c1CCN(Cc1ccccc1)C2 (stereo unspecified) | / | 1 | 112* | -5 | 81* | 5
CCC12CCCN3CCc4c(n(c5ccccc45)C(O)(C(=O)OC)C1)C32 (stereo unspecified) | 114* | -8 | 22 | -3 | 0 | 3
CCc1nnc(NC(=O)CCc2ccccc2OC)s1 | 2 | -2 | / | / | / | /
Cc1nnc(NC(=O)CSc2nnc(-c3ccco3)n2C(C)C)s1 | ? | -7 | / | / | / | /
CCOC(=O)Cn1c(=O)c2c(nc3n2CC(C)CN3Cc2ccccc2)n(C)c1=O (stereo unspecified) | 1 | -8 | / | / | / | /
CCN1C(=O)[C@H]2[C@@H](c3ccc(Cl)cc3)N3C(=O)CN(CCOC)C(=O)[C@@]3(Cc3ccccc3)[C@H]2C1=O | 2 | -4 | / | / | / | /
COc1ccc(/C=N/Nc2cc(C)nc3c(C)cccc23)cc1 | ? | 12 | / | / | / | /
Cc1cc2c(c(=O)n1CCc1ccccc1)C(C(C)C)C(C#N)=C(N)O2 (stereo unspecified) | -1 | -6 | 0 | -5 | 6 | 2
CCOc1ccc(CN(C(=O)c2ccccn2)c2ccc(OC)c(Cl)c2)cc1 | -1 | 1 | / | / | / | /
COc1ccc2nc3c(cc2c1)c(NC(=O)CC(C)C)nn3CC(C)C | 74* | -6 | / | / | / | /
CCCC(=O)Nc1nn(CCC)c2nc3ccccc3cc12 | 8 | 4 | 8 | -9 | 4 | 14
Nc1nonc1-n1nnc(C(=O)N/N=C/c2ccccc2Br)c1CN1CCCC1 | 2 | 0 | / | / | / | /
CC1=C(C)CS(=O)N(c2ccc(S(N)(=O)=O)cc2)C1 (stereo unspecified) | 2 | 30* | 14 | -8 | 3 | 0
CC1(C)CC(=O)C=C(Nc2ccc(F)cc2)C1 | 27* | 11 | 1 | -12 | -5 | 0
CCOCCCNC(=O)c1c(N)n(-c2ccc(S(N)(=O)=O)cc2)c2nc3ccccc3nc12 | ? | -5 | 35 | -6 | 58* | 6
CN1C(=O)CS(=O)c2ccc(C(=O)NCCC3=CCCCC3)cc21 (stereo unspecified) | ? | 30* | 2 | -2 | 4 | 1
N#Cc1c(C(F)(F)F)cc(=O)n2c1[nH]c1ccccc12 | 91* | -3 | / | / | / | /
Cc1ccc2oc(-c3ccc(NC(=O)c4ccc5c(c4)OCO5)cc3)nc2c1 | 2 | -5 | 67* | 6 | -10 | 26
CCn1c2ccccc2c2cc(NC(=O)CSc3nnc(-c4cccc(F)c4)o3)ccc21 | 2 | -3 | 1 | -8 | 2 | 6
C=CCNC(=O)/C(C#N)=C/c1c(N2CCCCCC2)nc2ccccn2c1=O | 4 | -2 | / | / | / | /
NC(=S)Cc1nc(-c2ccccc2)cs1 | 30* | 6 | 0 | -7 | -4 | 10
CC(=O)NC(Cc1c[nH]c2ccccc12)C(=O)NCCc1ccccn1 (stereo unspecified) | 7 | -6 | / | / | / | /
O=C(NCCCn1cccn1)c1cc(COc2ccc(F)cc2Cl)on1 | -2 | 30* | 1 | -10 | 0 | 15
O=C(COc1ccc(S(=O)(=O)N2CCOCC2)cc1)Nc1ccccc1C(F)(F)F | 27* | -1 | 2 | -1 | 2 | 5
CCC(C)(C)NC(=O)CN(Cc1ccccc1)C(=O)CCC(=O)Nc1nccs1 | -2 | 0 | / | / | / | /
SMILES | RanGTP-Impb inh | PfM18AAP inh | Runt-CBFb FRET | RBBP9 inh | Runt-SMMHC FRET | Hck Nef HTS
CC(=O)NC(C)(CC(=O)c1ccccc1)c1ccccc1 (stereo unspecified) | 0 | / | / | / | / | /
O=C1C2C3CCC(O3)C2C(=O)N1c1cccc(O)c1 (stereo unspecified) | 33* | 2 | / | / | / | /
CCNS(=O)(=O)c1ccc(CCC(=O)N2CCc3ccccc3C2)cc1 | 7 | 10 | / | / | / | /
COCC(=O)N1CCC(Oc2ccc(C(=O)NCc3cc(C)n(C)n3)cc2)CC1 | 0 | -1 | / | / | / | /
OC(CNCc1ccccc1)Cn1ccc2ccccc21 (stereo unspecified) | 4 | 3 | -1 | -8 | 2 | 4
CCc1nnc(N/N=C/c2c(C)[nH]c3ccccc23)n1N | 6 | 54* | 31 | 0 | 4 | 18
Cc1cc(OCc2ccc(C(=O)n3cccn3)o2)ccc1Cl | 67* | -1 | 1 | 1 | -12 | 1
CCOC(=O)C(/C=C(\C#N)C(=O)OCC)=C(/N)N1CCN(c2ccccc2)CC1 | 0 | 7 | 2 | -3 | -1 | -2
COc1cccc(CN(C)C(=O)CSCC(=O)Nc2cc(C)on2)c1OC | -2 | / | / | / | / | /
CCOC(=O)N1CCN(C(=O)c2cc3c(=O)n4cccc(C)c4nc3s2)CC1 | -1 | 4 | / | / | / | /
CC(=Nc1ccccc1O)c1sc2ccccc2c1O | ? | 23 | -34 | 1 | -94 | 21
CN(C)CCP(=O)(c1ccccc1)c1ccccc1 | 0 | -5 | 0 | 3 | 3 | -16
Cc1c(O)ccc2c(CC(=O)N[C@@H](Cc3c[nH]c4ccccc34)C(=O)O)cc(=O)oc12 | 21* | -1 | / | / | / | /
COc1cc2ccccc2nn1 | 65* | -1 | 10 | -10 | 82* | -31
COC(=O)C1CCN(c2cc(=O)n(C3CCCCC3)c(=O)[nH]2)CC1 | 63* | 2 | 0 | 3 | 0 | 0
Cc1ccc(-c2ccc(NC(=O)C3C4C=CC(C4)C3C(=O)O)cc2)o1 (stereo unspecified) | 30* | -39 | 8 | 0 | 5 | 2
Nn1cnc2c(c1=O)C1(CCCCC1)Cc1ccccc1-2 | 26* | -4 | -2 | -9 | -4 | 3
COCCn1c(=N)c(C(=O)NCCc2ccc(OC)cc2)cc2c(=O)n3cccc(C)c3nc21 | 78* | -4 | 108* | -5 | 114* | 13
CCN(CC)c1ccc2cc(S(=O)(=O)c3ccc(C)cc3)c(=O)oc2c1 | 137* | -8 | 4 | -5 | 79* | 20
CCC(C(=O)NCc1cccnc1)n1nc(C)n2c(cc3occc32)c1=O (stereo unspecified) | -3 | 2 | / | / | / | /
CCOc1ccc2nc(NCCNC(=O)Nc3ccccc3)c(C#N)cc2c1 | 86* | 6 | 8 | -4 | 25 | 25
CCCCn1c2nc3ccccc3nc2c2c(=N)oc(C)nc21 | / | / | 46 | / | 79* | /
CCSc1n[nH]c2nc3c(c(=O)n12)C1(CCCC1)Cc1ccccc1-3 | 12 | 0 | 22 | -4 | 62* | 10
COc1ccc(-n2c3nc4ccccc4nc3c3c(=N)oc(C)nc32)cc1 | 7 | 3 | 66* | 1 | 129* | 28

Source: PubChem
